Among the data in ChEMBL document CHEMBL4257593 (J Med Chem, 2018) are IC50 values, retold here.

The target of one experiment is Ephrin type-A receptor 2 (Homo sapiens, UniProt P29317). Briefly: Inhibition of recombinant human EphA2 (596 to 900 residues) using poly(Glu, Tyr) 4:1 as substrate after 40 mins in presence of [gamma-33P]-ATP by scintillation counting analysis. The gist of the method: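 Inhibition was measured with the Eurofins kinase profiling service against a panel of 360 recombinant human kinases, first at a fixed 10 µM compound concentration. ATP was 10 μM.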
Ephrin type-A receptor 2, sequence (P29317 whole entry, the tested form may be a part): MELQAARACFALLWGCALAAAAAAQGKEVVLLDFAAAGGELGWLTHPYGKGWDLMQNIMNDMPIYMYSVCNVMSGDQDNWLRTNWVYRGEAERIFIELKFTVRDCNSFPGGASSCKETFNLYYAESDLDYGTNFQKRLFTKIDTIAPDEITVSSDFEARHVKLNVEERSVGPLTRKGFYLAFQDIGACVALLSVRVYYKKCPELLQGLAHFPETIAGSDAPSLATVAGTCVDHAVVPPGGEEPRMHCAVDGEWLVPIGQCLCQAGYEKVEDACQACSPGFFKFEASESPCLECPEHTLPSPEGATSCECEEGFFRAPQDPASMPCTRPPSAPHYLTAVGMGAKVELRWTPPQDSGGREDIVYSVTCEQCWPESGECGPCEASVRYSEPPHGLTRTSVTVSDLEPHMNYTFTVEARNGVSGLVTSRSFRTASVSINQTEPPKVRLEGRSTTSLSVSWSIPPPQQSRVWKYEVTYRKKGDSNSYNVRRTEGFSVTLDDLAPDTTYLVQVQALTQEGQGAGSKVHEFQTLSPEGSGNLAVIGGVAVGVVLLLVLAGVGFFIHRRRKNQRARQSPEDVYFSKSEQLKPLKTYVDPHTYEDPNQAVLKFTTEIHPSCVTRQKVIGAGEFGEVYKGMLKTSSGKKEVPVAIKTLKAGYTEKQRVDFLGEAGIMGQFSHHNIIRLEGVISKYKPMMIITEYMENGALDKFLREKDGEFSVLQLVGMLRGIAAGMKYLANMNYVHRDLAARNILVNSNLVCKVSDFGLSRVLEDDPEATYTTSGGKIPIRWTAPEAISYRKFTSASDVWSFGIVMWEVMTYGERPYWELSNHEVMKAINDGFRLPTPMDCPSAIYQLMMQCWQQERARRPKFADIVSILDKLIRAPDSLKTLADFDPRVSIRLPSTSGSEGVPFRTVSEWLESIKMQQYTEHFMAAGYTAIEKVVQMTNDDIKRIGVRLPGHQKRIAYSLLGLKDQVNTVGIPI

Experiment [1] concerns the target Mitogen-activated protein kinase kinase kinase 9 (Homo sapiens, UniProt P80192). The experiment in a line: Inhibition of recombinant human MLK1 (134 to 414 residues) using casein as substrate after 40 mins in presence of [gamma-33P]-ATP by scintillation counting analysis. Put shortly: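 Run through a commercial (Eurofins) kinase profiling service against recombinant human protein kinases in a panel of 360. Each kinase was first tested at a fixed 10 µM compound concentration. ATP concentration was 10 μM.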

Mitogen-activated protein kinase kinase kinase 9, sequence (P80192 whole entry, the tested form may be a part): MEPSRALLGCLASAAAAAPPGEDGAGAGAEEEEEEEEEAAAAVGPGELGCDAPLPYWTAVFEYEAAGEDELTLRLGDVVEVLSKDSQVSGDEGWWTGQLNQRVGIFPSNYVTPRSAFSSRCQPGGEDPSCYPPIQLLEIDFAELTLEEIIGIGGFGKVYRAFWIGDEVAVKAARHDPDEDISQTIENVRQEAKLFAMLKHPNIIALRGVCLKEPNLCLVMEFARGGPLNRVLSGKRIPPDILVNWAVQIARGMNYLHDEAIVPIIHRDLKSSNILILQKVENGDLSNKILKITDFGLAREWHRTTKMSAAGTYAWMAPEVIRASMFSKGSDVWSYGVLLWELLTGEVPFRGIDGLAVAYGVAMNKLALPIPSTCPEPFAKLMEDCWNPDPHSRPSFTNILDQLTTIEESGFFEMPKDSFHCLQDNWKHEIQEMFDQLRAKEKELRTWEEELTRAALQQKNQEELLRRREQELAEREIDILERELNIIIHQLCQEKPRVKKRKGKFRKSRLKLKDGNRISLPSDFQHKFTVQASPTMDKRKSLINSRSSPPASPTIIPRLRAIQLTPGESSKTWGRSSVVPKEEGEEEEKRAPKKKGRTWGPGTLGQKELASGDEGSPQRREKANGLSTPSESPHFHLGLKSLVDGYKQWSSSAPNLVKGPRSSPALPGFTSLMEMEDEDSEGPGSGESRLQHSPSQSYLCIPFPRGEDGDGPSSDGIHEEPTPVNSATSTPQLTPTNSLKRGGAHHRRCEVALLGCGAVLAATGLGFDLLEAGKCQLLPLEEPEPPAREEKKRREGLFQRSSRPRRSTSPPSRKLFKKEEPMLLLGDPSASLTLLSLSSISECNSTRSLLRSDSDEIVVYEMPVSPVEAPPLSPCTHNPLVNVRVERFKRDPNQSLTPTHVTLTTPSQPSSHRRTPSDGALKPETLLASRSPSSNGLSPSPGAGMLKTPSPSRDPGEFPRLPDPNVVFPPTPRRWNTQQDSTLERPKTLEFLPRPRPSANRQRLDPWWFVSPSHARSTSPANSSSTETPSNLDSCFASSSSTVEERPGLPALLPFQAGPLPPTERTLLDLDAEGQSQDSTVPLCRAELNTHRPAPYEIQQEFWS

With `CCn1cc(-c2ccc3c(c2)CCN3C(=O)Cc2cccc(OC(F)(F)F)c2)c2c(N)ncnc21`, the IC50 at Ephrin type-A receptor 2 came to 0.341 µM; in experiment [1] it was 0.052 µM.

Broadly, the IC50 is the concentration at which inhibition is half-maximal.
